Source: ChEMBL document CHEMBL4368879, “Crystallographic and SAR analyses reveal the high requirements needed to selectively and potently inhibit SIRT2 deacetylase and decanoylase” (Medchemcomm, 2019)
pIC50: −log10 of the molar value. Calls of active or inactive are those of the source. No cut-off for these calls is given here.

What was measured:
[1] = molecular target: T1, NAD-dependent protein deacetylase sirtuin-2 (Homo sapiens) (UniProt Q8IXJ6); experiment: Inhibition of recombinant SIRT2 (unknown origin) using RLIK(Ac)AMC as substrate assessed as reduction in deacetylase activity at 10 uM after 2 hrs in presence of NAD+ by fluorescence assay relative to control
T1 sequence (whole entry): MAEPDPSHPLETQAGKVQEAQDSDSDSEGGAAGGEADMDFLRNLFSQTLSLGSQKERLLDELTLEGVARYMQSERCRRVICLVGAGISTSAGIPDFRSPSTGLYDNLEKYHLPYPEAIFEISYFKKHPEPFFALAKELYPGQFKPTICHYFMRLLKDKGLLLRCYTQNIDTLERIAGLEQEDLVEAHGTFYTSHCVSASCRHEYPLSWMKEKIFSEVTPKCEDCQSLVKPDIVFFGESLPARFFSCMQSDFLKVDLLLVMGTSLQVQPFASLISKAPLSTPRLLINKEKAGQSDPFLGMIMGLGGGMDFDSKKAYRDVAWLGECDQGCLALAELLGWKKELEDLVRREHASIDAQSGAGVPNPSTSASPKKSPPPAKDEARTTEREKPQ
Outline: (§1)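 Fluorogenic sirtuin assay in 25 mM Tris–HCl pH 8.0, 150 mM NaCl, 10% glycerol. Enzyme at 0.1 μM with 10 μM substrate (RLIK(Ac)AMC or ETDK(Ca)AMC) and 400 μM NAD+, 2 h at 25 °C with shaking. Reaction stopped with a trypsin plus 4 mM nicotinamide solution, then 30 min more at 25 °C. Fluorescence read on a plate reader.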

[2] = molecular target: T1, NAD-dependent protein deacetylase sirtuin-2 (Homo sapiens); experiment: Inhibition of recombinant SIRT2 (unknown origin) using ETDK(Ca)AMC as substrate assessed as reduction in decanoylase activity at 10 uM after 2 hrs in presence of NAD+ by fluorescence assay relative to control; outline: as §1
[3] = molecular target: T1, NAD-dependent protein deacetylase sirtuin-2 (Homo sapiens); experiment: Inhibition of recombinant SIRT2 (unknown origin) using RLIK(Ac)AMC as substrate assessed as reduction in deacetylase activity at 100 uM after 2 hrs in presence of NAD+ by fluorescence assay relative to control; outline: as §1
[4] = molecular target: T1, NAD-dependent protein deacetylase sirtuin-2 (Homo sapiens); experiment: Inhibition of recombinant SIRT2 (unknown origin) using ETDK(Ca)AMC as substrate assessed as reduction in decanoylase activity at 100 uM after 2 hrs in presence of NAD+ by fluorescence assay relative to control; outline: as §1
[5] = molecular target: T2, NAD-dependent protein deacetylase sirtuin-2 (Homo sapiens, UniProt Q8IXJ6); experiment: Inhibition of recombinant SIRT2 (unknown origin) using ETDK(Ca)AMC as substrate assessed as reduction in decanoylase activity after 2 hrs in presence of NAD+ by fluorescence assay; outline: as §1
T2 sequence (Q8IXJ6 whole entry): T1 sequence (whole entry)

[6] = molecular target: T2, NAD-dependent protein deacetylase sirtuin-2; experiment: Inhibition of recombinant SIRT2 (unknown origin) using RLIK(Ac)AMC as substrate assessed as reduction in deacetylase activity after 2 hrs in presence of NAD+ by fluorescence assay; outline: as §1
[7] = molecular target: T3, NAD-dependent protein deacetylase sirtuin-3, mitochondrial (Homo sapiens) (UniProt Q9NTG7); experiment: Inhibition of recombinant SIRT3 (unknown origin) using RLIK(Ac)AMC as substrate assessed as reduction in deacetylase activity after 2 hrs in presence of NAD+ by fluorescence assay; outline: as §1
T3 sequence (whole entry): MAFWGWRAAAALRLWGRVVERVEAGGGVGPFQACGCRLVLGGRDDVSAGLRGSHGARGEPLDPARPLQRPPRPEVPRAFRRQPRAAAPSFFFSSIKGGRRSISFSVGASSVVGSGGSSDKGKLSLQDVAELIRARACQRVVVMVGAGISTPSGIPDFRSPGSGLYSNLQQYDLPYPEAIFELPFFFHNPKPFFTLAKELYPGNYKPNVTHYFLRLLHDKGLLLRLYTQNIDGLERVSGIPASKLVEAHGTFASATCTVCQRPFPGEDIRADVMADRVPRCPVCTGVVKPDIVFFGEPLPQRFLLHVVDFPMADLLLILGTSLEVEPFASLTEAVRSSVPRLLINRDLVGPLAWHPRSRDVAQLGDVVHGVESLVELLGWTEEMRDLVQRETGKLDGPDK

[8] = molecular target: NAD-dependent protein deacylase sirtuin-6 (Homo sapiens) (UniProt Q8N6T7); experiment: Inhibition of recombinant SIRT6 (unknown origin) using ETDK(Ca)AMC as substrate assessed as reduction in decanoylase activity after 2 hrs in presence of NAD+ by fluorescence assay; outline: as §1
[9] = molecular target: NAD-dependent protein deacylase sirtuin-5, mitochondrial (Homo sapiens) (UniProt Q9NXA8); experiment: Inhibition of recombinant SIRT5 (unknown origin) using RLIK(Ac)AMC as substrate assessed as reduction in deacetylase activity after 2 hrs in presence of NAD+ by fluorescence assay; outline: as §1
[10] = molecular target: NAD-dependent protein deacylase sirtuin-6 (Homo sapiens) (UniProt Q8N6T7); experiment: Inhibition of recombinant SIRT6 (unknown origin) using RLIK(Ac)AMC as substrate assessed as reduction in deacetylase activity after 2 hrs in presence of NAD+ by fluorescence assay; outline: as §1
[11] = molecular target: T4, NAD-dependent protein deacetylase sirtuin-1 (Homo sapiens) (UniProt Q96EB6); experiment: Inhibition of recombinant SIRT1 (unknown origin) using RLIK(Ac)AMC as substrate assessed as reduction in deacetylase activity after 2 hrs in presence of NAD+ by fluorescence assay; outline: as §1
T4 sequence (whole entry): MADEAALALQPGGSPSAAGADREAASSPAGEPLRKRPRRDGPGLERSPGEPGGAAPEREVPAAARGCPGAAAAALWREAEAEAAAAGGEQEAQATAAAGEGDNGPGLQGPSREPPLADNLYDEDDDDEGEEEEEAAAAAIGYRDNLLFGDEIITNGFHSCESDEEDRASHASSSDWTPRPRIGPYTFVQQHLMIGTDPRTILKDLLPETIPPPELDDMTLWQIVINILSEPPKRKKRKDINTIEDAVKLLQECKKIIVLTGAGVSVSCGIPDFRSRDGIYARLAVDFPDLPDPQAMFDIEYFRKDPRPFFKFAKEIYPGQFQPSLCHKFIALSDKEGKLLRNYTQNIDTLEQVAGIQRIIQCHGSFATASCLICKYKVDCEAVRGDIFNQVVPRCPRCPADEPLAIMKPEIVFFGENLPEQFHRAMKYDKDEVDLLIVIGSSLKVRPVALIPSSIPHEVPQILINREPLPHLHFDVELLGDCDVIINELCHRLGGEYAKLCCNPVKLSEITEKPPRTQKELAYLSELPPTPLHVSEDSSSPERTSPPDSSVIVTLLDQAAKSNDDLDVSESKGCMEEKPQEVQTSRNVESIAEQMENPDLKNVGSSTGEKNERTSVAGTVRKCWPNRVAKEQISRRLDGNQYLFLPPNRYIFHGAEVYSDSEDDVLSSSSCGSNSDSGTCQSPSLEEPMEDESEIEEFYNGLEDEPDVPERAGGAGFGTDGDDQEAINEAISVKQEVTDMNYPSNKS

[12] = molecular target: NAD-dependent protein deacylase sirtuin-5, mitochondrial (Homo sapiens) (UniProt Q9NXA8); experiment: Inhibition of recombinant SIRT5 (unknown origin) using ETDK(Ca)AMC as substrate assessed as reduction in decanoylase activity after 2 hrs in presence of NAD+ by fluorescence assay; outline: as §1
[13] = molecular target: T4, NAD-dependent protein deacetylase sirtuin-1 (Homo sapiens); experiment: Inhibition of recombinant SIRT1 (unknown origin) using ETDK(Ca)AMC as substrate assessed as reduction in decanoylase activity after 2 hrs in presence of NAD+ by fluorescence assay; outline: as §1
[14] = molecular target: T3, NAD-dependent protein deacetylase sirtuin-3, mitochondrial (Homo sapiens); experiment: Inhibition of recombinant SIRT3 (unknown origin) using ETDK(Ca)AMC as substrate assessed as reduction in decanoylase activity after 2 hrs in presence of NAD+ by fluorescence assay; outline: as §1

NAD-dependent protein deacylase sirtuin-5, mitochondrial (Homo sapiens), sequence (Q9NXA8 37-310 limits assumed): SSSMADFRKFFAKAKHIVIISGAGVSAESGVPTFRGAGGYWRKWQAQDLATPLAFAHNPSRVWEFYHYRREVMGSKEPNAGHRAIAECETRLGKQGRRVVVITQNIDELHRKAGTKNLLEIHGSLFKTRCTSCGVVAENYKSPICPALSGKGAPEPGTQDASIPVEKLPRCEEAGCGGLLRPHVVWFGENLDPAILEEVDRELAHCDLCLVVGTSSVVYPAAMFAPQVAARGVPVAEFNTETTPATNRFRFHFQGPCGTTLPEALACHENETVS
NAD-dependent protein deacylase sirtuin-6 (Homo sapiens), sequence (Q8N6T7 whole entry): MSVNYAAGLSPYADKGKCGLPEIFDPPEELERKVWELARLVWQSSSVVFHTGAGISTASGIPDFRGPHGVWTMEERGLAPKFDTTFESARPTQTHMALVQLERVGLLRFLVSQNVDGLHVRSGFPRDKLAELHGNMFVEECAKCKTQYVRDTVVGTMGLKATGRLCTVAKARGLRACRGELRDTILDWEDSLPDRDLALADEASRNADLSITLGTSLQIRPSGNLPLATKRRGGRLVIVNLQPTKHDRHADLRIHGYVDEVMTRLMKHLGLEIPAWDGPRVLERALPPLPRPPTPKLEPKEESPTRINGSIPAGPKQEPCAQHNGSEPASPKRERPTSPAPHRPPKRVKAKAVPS

SMILES | inhibition [1] | inhibition [2] | inhibition [3] | inhibition [4] | pIC50 [5] | pIC50 [6] | inhibition [7] | inhibition [8] | inhibition [9] | inhibition [10] | inhibition [11] | inhibition [12] | inhibition [13] | inhibition [14]
Cc1cc(C)nc(SCC(=O)Nc2ccc([S+]([O-])c3ccccc3)cc2)n1 (stereo unspecified) | 5% | 4% | 40% | 23% | – | – | – | – | – | – | – | – | – | –
Cc1ccc(Sc2ccc(NC(=O)CSc3nc(C)cc(C)n3)cc2)cc1 | 30% | 10% | 63% | 70% | – | – | – | – | – | – | – | – | – | –
Cc1cccc(Sc2ccc(NC(=O)CSc3nc(C)cc(C)n3)cc2)c1 | 70% | 54% | 76% | 65% | – | – | – | – | – | – | – | – | – | –
Cc1cc(C)nc(SCC(=O)Nc2cccc(Sc3ccccc3)c2)n1 | 65% | 5% | 73% | 30% | 4.21 | 5.18 | – | – | – | – | – | – | – | –
CC(=O)c1ccc(Sc2ccc(NC(=O)CSc3nc(C)cc(C)n3)cc2)cc1 | 6% | 8% | 5% | 35% | – | – | – | – | – | – | – | – | – | –
Cc1cc(C)nc(SCC(=O)Nc2ccc(Sc3ccc4ccccc4c3)cc2)n1 | 51% | 23% | 70% | 38% | – | – | – | – | – | – | – | – | – | –
Cc1cc(C)nc(SCC(=O)Nc2ccc(Sc3ccc(OC(F)(F)F)cc3)cc2)n1 | 40% | 23% | 60% | 63% | – | – | – | – | – | – | – | – | – | –
Cc1cc(C)nc(SCC(=O)Nc2ccc(Sc3cccc(C(F)(F)F)c3)cc2)n1 | 72% | 72% | 82% | 77% | 4.75 | 6.07 | inactive | inactive | inactive | inactive | inactive | inactive | inactive | inactive
COc1cccc(Sc2ccc(NC(=O)CSc3nc(C)cc(C)n3)cc2)c1 | 80% | 70% | 85% | 80% | 5.08 | 6.15 | inactive | inactive | inactive | inactive | inactive | inactive | inactive | inactive
Cc1cc(C)nc(SCC(=O)Nc2cccc(COc3ccccc3)c2)n1 | 53% | 32% | 76% | – | – | – | – | – | – | – | – | – | – | –
COc1ccc(Sc2ccc(NC(=O)CSc3nc(C)cc(C)n3)cc2)cc1 | 55% | 20% | 65% | 58% | – | – | – | – | – | – | – | – | – | –
Cc1cc(C)nc(SCC(=O)Nc2ccc(S(=O)(=O)c3ccccc3)cc2)n1 | 8% | 5% | 50% | 18% | – | – | – | – | – | – | – | – | – | –
Cc1cc(C)nc(SCC(=O)Nc2ccc(Sc3cccnc3)cc2)n1 | 42% | 23% | 67% | 60% | – | – | – | – | – | – | – | – | – | –
Cc1cc(C)nc(SCC(=O)Nc2ccc(Sc3ccc(C(F)(F)F)cc3)cc2)n1 | 28% | 18% | 51% | 42% | – | – | – | – | – | – | – | – | – | –
Cc1cc(C)nc(SCC(=O)Nc2ccc(Sc3cccc4ccccc34)cc2)n1 | 42% | 42% | 53% | 58% | – | – | – | – | – | – | – | – | – | –
Cc1cc(C)nc(SCC(=O)Nc2ccc(Sc3ccccc3)cc2)n1 | 70% | 38% | 80% | 53% | 4.94 | 5.88 | – | – | – | – | – | – | – | –
Cc1cc(C)nc(SCC(=O)Nc2ccc(Sc3ccsc3)cc2)n1 | 50% | 18% | 62% | 58% | – | – | – | – | – | – | – | – | – | –
